# Results published in ChEMBL document CHEMBL4689842, “EUbOPEN Chemogenomics Library wave 1” (2021).
# Tested on: Fibroblast
# Assay: Multiplex assay against human fibroblast
# Assay type: toxicity, cell-based
# Outline: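 On a CQ1 microscope at 37°C and 5% CO2, live cells were imaged after compound addition. They had been stained at seeding with Hoechst33342, BioTracker Green Microtubule Cytoskeleton Dye, MitoTracker Red and Annexin V Alexa Fluor 680. CellPathfinder machine-learning gating assigned cells to Hoechst high-intensity objects or normal cells, normal cells to healthy, pyknosed or fragmented nuclei, and pyknosed cells to mitotic or apoptotic. Tubulin, mitochondrial-mass and membrane-permeability phenotypes are per cents of healthy-nucleus cells.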
# [1] = 12 h, 1 µM, compound concentration 1 uM, replicate 1
# [2] = 12 h, 1 µM, compound concentration 1 uM, replicate 2
# [3] = 12 h, 10 µM, compound concentration 10 uM, replicate 1
# [4] = 12 h, 10 µM, compound concentration 10 uM, replicate 2
# [5] = 24 h, 1 µM, compound concentration 1 uM, replicate 1
# [6] = 24 h, 1 µM, compound concentration 1 uM, replicate 2
# [7] = 24 h, 10 µM, compound concentration 10 uM, replicate 1
smiles,measurement,setting,value
COc1ccc(NS(=O)(=O)c2sc3ccc(Cl)cc3c2C)cc1N1CCNCC1.Cl,Population Apoptotic (%),[1],50%
same,Population Fragmented Nuclei (%),[1],25%
same,Population Healthy Nuclei (%),[1],38%
same,Population Hoechst High Intensity Objects (%),[1],10%
same,Population Membrane Permeable-Phenotype (%),[1],30%
same,Population Mitochondria Different-Phenotype (%),[1],4%
same,Population Mitotic Cells (%),[1],50%
same,Population Normal (%),[1],89%
same,Population Pyknosed Nuclei (%),[1],35%
same,Population Tubulin-Different-Phenotype (%),[1],30%
same,Total Cell Count,[1],125
same,Population Apoptotic (%),[2],28%
same,Population Fragmented Nuclei (%),[2],13%
same,Population Healthy Nuclei (%),[2],69%
same,Population Hoechst High Intensity Objects (%),[2],12%
same,Population Membrane Permeable-Phenotype (%),[2],0%
same,Population Mitochondria Different-Phenotype (%),[2],26%
same,Population Mitotic Cells (%),[2],71%
same,Population Normal (%),[2],87%
same,Population Pyknosed Nuclei (%),[2],16%
same,Population Tubulin-Different-Phenotype (%),[2],10%
same,Total Cell Count,[2],69
same,Population Apoptotic (%),[3],75%
same,Population Fragmented Nuclei (%),[3],33%
same,Population Healthy Nuclei (%),[3],47%
same,Population Hoechst High Intensity Objects (%),[3],22%
same,Population Membrane Permeable-Phenotype (%),[3],1%
same,Population Mitochondria Different-Phenotype (%),[3],40%
same,Population Mitotic Cells (%),[3],24%
same,Population Normal (%),[3],77%
same,Population Pyknosed Nuclei (%),[3],19%
same,Population Tubulin-Different-Phenotype (%),[3],88%
same,Total Cell Count,[3],217
same,Population Apoptotic (%),[4],61%
same,Population Fragmented Nuclei (%),[4],14%
same,Population Healthy Nuclei (%),[4],56%
same,Population Hoechst High Intensity Objects (%),[4],4%
same,Population Membrane Permeable-Phenotype (%),[4],25%
same,Population Mitochondria Different-Phenotype (%),[4],100%
same,Population Mitotic Cells (%),[4],38%
same,Population Normal (%),[4],95%
same,Population Pyknosed Nuclei (%),[4],29%
same,Population Tubulin-Different-Phenotype (%),[4],94%
same,Total Cell Count,[4],49
same,Population Apoptotic (%),[5],40%
same,Population Fragmented Nuclei (%),[5],26%
same,Population Healthy Nuclei (%),[5],52%
same,Population Hoechst High Intensity Objects (%),[5],11%
same,Population Membrane Permeable-Phenotype (%),[5],25%
same,Population Mitochondria Different-Phenotype (%),[5],3%
same,Population Mitotic Cells (%),[5],60%
same,Population Normal (%),[5],88%
same,Population Pyknosed Nuclei (%),[5],20%
same,Population Tubulin-Different-Phenotype (%),[5],42%
same,Total Cell Count,[5],136
same,Population Apoptotic (%),[6],33%
same,Population Fragmented Nuclei (%),[6],10%
same,Population Healthy Nuclei (%),[6],77%
same,Population Hoechst High Intensity Objects (%),[6],3%
same,Population Membrane Permeable-Phenotype (%),[6],5%
same,Population Mitochondria Different-Phenotype (%),[6],13%
same,Population Mitotic Cells (%),[6],66%
same,Population Normal (%),[6],96%
same,Population Pyknosed Nuclei (%),[6],12%
same,Population Tubulin-Different-Phenotype (%),[6],5%
same,Total Cell Count,[6],67
same,Population Apoptotic (%),[7],72%
same,Population Fragmented Nuclei (%),[7],23%
same,Population Healthy Nuclei (%),[7],51%
same,Population Hoechst High Intensity Objects (%),[7],25%
same,Population Membrane Permeable-Phenotype (%),[7],9%
